Data: ChEMBL document CHEMBL1138838, “Design, chemical synthesis, and biological evaluation of thiosaccharide analogues of morphine- and codeine-6-glucuronide” (J Med Chem, 2004)
Activity calls are given as the source filed them. The rule behind the calls is not given here.

How the values were obtained:
[1] = Maximum efficacy for [35S]GTP-gamma-S, binding to Opioid receptor delta 1; format: functional
In short: (§1)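 Membranes from cells expressing the receptor, washed and resuspended in 20 mM Hepes, 10 mM MgCl2, 100 mM NaCl, pH 7.4. 8–15 μg protein incubated 60 min at 25 °C with 50 pM [35S]GTP-γ-S, 10 μM GDP and test compound. Bound label collected on glass fiber filters and counted; EC50 for stimulation of binding.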

[2] = Maximum efficacy for [35S]GTP-gamma-S, binding to Opioid receptor kappa 1; format: functional; in short: as §1
[3] = Maximum efficacy for [35S]GTP-gamma-S, binding to Opioid receptor mu 1; format: functional; in short: as §1
[4] = Inhibition of [3H]DAMGO binding to Opioid receptor mu 1
In short: (§2)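 Membranes from cells expressing the receptor, homogenized and washed in Tris, resuspended in 50 mM Tris pH 7.5. Incubated 60–120 min at 25 °C with [3H]DAMGO (mu), [3H]DPDPE (delta) or [3H]U69593 (kappa), about 15–30 μg protein. Filtration on glass fiber filters, scintillation counting. IC50 from at least six test concentrations; Ki by Cheng–Prusoff.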

[5] = Inhibition of [3H]U-69593 binding to Opioid receptor kappa 1; in short: as §2
[6] = Inhibition of [3H]DPDPE binding to Opioid receptor delta 1; in short: as §2
[7] = Stimulation of [35S]GTP-gamma-S, binding at Opioid receptor kappa; no activity; format: functional; in short: as §1
[8] = Maximum efficacy for [35S]GTP-gamma-S, binding to Opioid receptor kappa 1; no activity; format: functional; in short: as §1
[9] = Stimulation of [35S]GTP-gamma-S, binding at Opioid receptor mu1; not active; format: functional; in short: as §1
[10] = Maximum efficacy for [35S]GTP-gamma-S, binding to Opioid receptor kappa 1; not active; format: functional; in short: as §1
[11] = Stimulation of [35S]GTP-gamma-S, binding at Opioid receptor kappa 1; not active; format: functional; in short: as §1
[12] = Maximum efficacy for [35S]GTP-gamma-S, binding to mu opioid receptor; not active; format: functional; in short: as §1

Structure (SMILES): CC(=O)OC1C(CO)OC(SC2C=C[C@H]3[C@H]4Cc5ccc(O)c6c5[C@@]3(CCN4C)[C@H]2O6)C(OC(C)=O)C1OC(C)=O (stereo partly drawn)
- Emax [1]: 51.5
- Emax [2]: 42.5
- Emax [3]: 64.5
- Ki [4]: 5.4 µM
- Ki [5]: 136 µM
- Ki [6]: 56.2 µM

Structure (SMILES): CC(=O)OCC1OC(SC2C=C[C@H]3[C@H]4Cc5ccc(O)c6c5[C@@]3(CCN4C)[C@H]2O6)C(OC(C)=O)C(OC(C)=O)C1OC(C)=O (stereo in doubt; 5e) [listing 1 of 2 here]
- Ki [5]: 2970 µM
- Ki [6]: 19.5 µM

Structure (SMILES): COC(=O)C1OC(SC2C=C[C@H]3[C@H]4Cc5ccc(OC(C)=O)c6c5[C@@]3(CCN4C)[C@H]2O6)C(OC(C)=O)C(OC(C)=O)C1OC(C)=O (stereo partly drawn)
- Emax [1]: 46.8
- EC50 [7]: Not Active
- Emax [8]: inactive
- Emax [3]: 37.8
- Ki [4]: 100 µM
- Ki [5]: 189 µM
- Ki [6]: 528 µM

Structure (SMILES): CC(=O)OCC1OC(SC2C=C[C@H]3[C@H]4Cc5ccc(O)c6c5[C@@]3(CCN4C)[C@H]2O6)C(OC(C)=O)C(OC(C)=O)C1OC(C)=O (stereo in doubt; 5e) [listing 2 of 2 here]
- Emax [1]: 45.5
- Emax [2]: 26.5
- Emax [3]: 76

Structure (SMILES): CC(=O)OCC1OC(SC2C=C[C@H]3[C@H]4Cc5ccc(OC(C)=O)c6c5[C@@]3(CCN4C)[C@H]2O6)C(OC(C)=O)C(OC(C)=O)C1OC(C)=O (stereo partly drawn)
- Emax [1]: 39.3
- Emax [2]: 36.9
- Emax [3]: 44.1
- Ki [4]: 305 µM
- Ki [5]: 1390 µM
- Ki [6]: 762 µM

Structure (SMILES): COc1ccc2c3c1O[C@H]1C(SC4OC(C(=O)O)C(OC(C)=O)C(OC(C)=O)C4OC(C)=O)C=C[C@H]4[C@@H](C2)N(C)CC[C@]314 (stereo partly drawn)
- Emax [1]: 44.2
- EC50 [9]: Not Active
- Emax [10]: inactive
- Ki [4]: 463 µM
- EC50 [11]: Not Active
- Ki [5]: > 10000 µM
- Ki [6]: 2680 µM
- Emax [12]: inactive

Structure (SMILES): CN1CC[C@]23c4c5ccc(O)c4O[C@H]2[C@@H](O[C@@H]2O[C@H](C(=O)O)[C@@H](O)[C@H](O)[C@H]2O)C=C[C@H]3[C@H]1C5 [MORPHINE GLUCURONIDE]
- Emax [1]: 80
- Emax [8]: inactive
- Emax [3]: 45
- Ki [4]: 12.9 µM
- Ki [5]: 4060 µM
- Ki [6]: 170 µM

Structure (SMILES): CN1CC[C@]23c4c5ccc(O)c4O[C@H]2[C@@H](O)C=C[C@H]3[C@H]1C5
- Emax [3]: 93

Structure (SMILES): CC(=O)OC1C(SC2C=C[C@H]3[C@H]4Cc5ccc(O)c6c5[C@@]3(CCN4C)[C@H]2O6)OC(C(=O)O)C(OC(C)=O)C1OC(C)=O (stereo partly drawn)
- Emax [1]: 78.7
- Emax [3]: 46.6
- Emax [10]: inactive
- Ki [4]: 8.7 µM
- EC50 [11]: Not Active
- Ki [5]: 288 µM
- Ki [6]: 31.4 µM

Structure (SMILES): COC(=O)C1OC(SC2C=C[C@H]3[C@H]4Cc5ccc(OC)c6c5[C@@]3(CCN4C)[C@H]2O6)C(OC(C)=O)C(OC(C)=O)C1OC(C)=O (stereo partly drawn)
- Emax [1]: 64.3
- Emax [2]: 24.3
- Emax [3]: 19.3
- Ki [4]: 64 µM
- Ki [5]: 499 µM
- Ki [6]: 438 µM

Structure (SMILES): COC(=O)C1OC(SC2C=C[C@H]3[C@H]4Cc5ccc(O)c6c5[C@@]3(CCN4C)[C@H]2O6)C(OC(C)=O)C(OC(C)=O)C1OC(C)=O (stereo partly drawn)
- Emax [1]: 104
- Emax [2]: 23.5
- Emax [3]: 88.3
- Ki [4]: 5.4 µM
- Ki [5]: 11 µM
- Ki [6]: 15.6 µM
